Measured values of several laboratories.
Each line is one published result; the experiments were not run side by side.
Matrix: plasma

With `OCc1nc2ccc(NCc3ccc(C(F)(F)F)cc3)cc2[nH]1` the CL/F was 61.7 mL/min/kg (male BALB/c mouse; intravenous, 1 mg/kg).
`NCc1ccc(-c2nn(Cc3ccccc3)c3ccccc23)o1` gave a C0 of 1520 ng/mL (male CD-1 mouse; intravenous, 5 mg/kg).
The Tmax of `C[C@H]1Oc2cc(cnc2N)-c2c(nn(C)c2C#N)CN(C)C(=O)c2ccc(F)cc21` is reported as 1.36 h (male Sprague-Dawley rat; oral, 10 mg/kg, single dose).
`C=CCn1c(=O)c2cnc(Nc3ccc(N4CCN(C)CC4)cc3)nc2n1-c1ccc2c(n1)[C@@](O)(CC)CC2` gave a Cmax of 2100 nM (dog; oral, 10 mg/kg).
`Cc1ccc(OCC(=O)N[C@@H](Cc2c[nH]c3ccccc23)C(=O)OC(C)C)cc1` has a clearance of 32.3 mL/min/kg (male Sprague-Dawley mouse; oral, 20 mg/kg).
The clearance of `Cc1ncsc1-c1ccc([C@H](CC(=O)N2CCN(c3ccc(C#Cc4ccc(C(=O)N5CCC(n6cc(-c7ccc8c(c7)CCN8C(=O)Cc7cccc(OC(F)(F)F)c7)c7c(N)ncnc76)CC5)cc4)cn3)CC2)NC(=O)[C@@H]2C[C@@H](O)CN2C(=O)[C@@H](NC(=O)C2(F)CC2)C(C)(C)C)cc1` is reported as 2.3 mL/min/kg (male C57BL/6 mouse; intravenous, 1 mg/kg).
With `CN(C)C(=O)c1cc2cnc(Nc3ccc(-c4ccc5c(=O)cc(N6CCOCC6)oc5c4)cc3)nc2n1C1CCCC1.Cl` the CL/F was 43.3 mL/min/kg (BALB/c mouse; oral, 20 mg/kg).
The C0 of `CCOC(=O)C1=C(CN2CCC[C@@H]2C(=O)Nc2ccc(B(O)O)cc2)NC(c2nccs2)=N[C@H]1c1ccc(F)cc1Br` is reported as 2160 ng/mL (CD-1 mouse; intravenous, 2 mg/kg).
For `NCc1cc2c(cc1F)C(=O)N(C1CCC(=O)NC1=O)C2` (centres unmarked), the C0 was 2000 ng/mL (male CD-1 mouse; intravenous, 1 mg/kg).
`COc1ccc(N(Cc2csc(-c3ccccc3)n2)C(=O)CCCCCC(=O)NO)cc1` gave a Tmax of 1 h (female Sprague-Dawley rat; oral, 30 mg/kg).
`Cc1ncsc1-c1ccc([C@H](C)NC(=O)[C@@H]2C[C@@H](O)CN2C(=O)[C@@H](NC(=O)CCc2ccc(C#Cc3ccc(C(=O)NCCCn4cc(-c5ccc6c(c5)CCN6C(=O)Cc5cccc(OC(F)(F)F)c5)c5c(N)ncnc54)cc3)cn2)C(C)(C)C)cc1` has a clearance of 2.5 mL/min/kg (male C57BL/6 mouse; intravenous, 1 mg/kg).
`COc1cc(-c2cc(C(C)=O)n3ccccc23)c(OC)cc1Cn1ccnc1` has a Tmax of 0.016 h (male Sprague-Dawley rat; intravenous, 5 mg/kg).
`O=C1CCC(N2Cc3cc(CO)c(F)cc3C2=O)C(=O)N1` (centres unmarked) gave a C0 of 2190 ng/mL (male CD-1 mouse; intravenous, 1 mg/kg).
The C0 of `OCc1ccc(-c2nn(Cc3ccccc3)c3ccccc23)o1` is reported as 5100 ng/mL (male CD-1 mouse; intravenous, 5 mg/kg).
